From the RNAGym collection of RNA variant scans (doi:10.1038/s41586-018-0170-7)

B1: tRNA (parent)
chain: GUUCCGUUGGCGUAAUGGUAACGCGUCUCCCUCCUAAGGAGAAGACUGCGGGUUCGAGUCCCGUACGGAACG

Variants of: B1
Assay: yeast fitness, log relative to wild type (ln ratio); higher = fitter; tRNA-Arg(CCU), competitive growth, 37 C, 1 M NaCl
Procedure, shortened: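 Genotype fitness is expressed as the natural log of its generations over those of the wild type. Each pool of the tRNA-Arg(CCU) variant library, carried on a HIS3 centromeric plasmid in BY4742 lacking the chromosomal gene, came from one of two independent transformations and grew 4 generations in SC-HIS at 30 °C before ~6.5 generations (~26.5 h) in SC-HIS 1M NaCl at 37 °C. Generation numbers used OD-scaled log2 output/input frequencies from 125 bp paired-end Illumina sequencing, combined across replicates by inverse-variance weighting.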

First: G6A C27U C66A
Second: G1A U2G C27U C66A C71U
The “yeast fitness (ln)” value of the first is lower: -0.192 for the first, -0.147 for the second.

Going from G1A G6A C27U C66U A69G A70U C71U to U2G G6A C27U C46U A69G, the “yeast fitness (ln)” value rises from -0.387 to -0.149.

First: G1A U2C A43C C46U A70U
Second: C66A A70G C71U
The “yeast fitness (ln)” value of the first is lower: -0.0817 for the first, -0.0666 for the second.

First: U2C G6A C46U A70G C71U
Second: G1A U2G C27U A43C C46U C66U A70G
The “yeast fitness (ln)” value of the first is higher: -0.0308 for the first, -0.172 for the second.

First: U2G C27U A43C A69G
Second: U2C A43C C66U C71U
The “yeast fitness (ln)” value of the first is higher: -0.0811 for the first, -0.24 for the second.

Going from U2C G6A C27U A43C A69G A70G C71U to U2C G6A A43C C46U C66U A70G, the “yeast fitness (ln)” value rises from -0.256 to -0.0107.

Compared with U2C G6U C46U A69G A70U, G1A U2G G6U C46U is lower in “yeast fitness (ln)” value: -0.086 for the first, -0.0886 for the second.

Going from U2G G6U C27U A43C C66U A69G C71U to A70G C71U, the “yeast fitness (ln)” value rises from -0.645 to -0.0739.

First: G1A U2G G6U C66U A70G C71U
Second: G1A U2G C27U A43C C46U A70U
The “yeast fitness (ln)” value of the first is lower: -0.264 for the first, -0.229 for the second.

Going from G6A C27U A43C C66U A69G C71U to U2C C27U C46U C66A A70U, the “yeast fitness (ln)” value rises from -0.368 to -0.0366.

First: G6U C27U A43C C66A A70G
Second: G6U A43C C46U C66A A69G
The “yeast fitness (ln)” value of the first is lower: -0.293 for the first, 0.0709 for the second.

First: U2G C27U C46U A69G A70U C71U
Second: U2C C66A A70G
The “yeast fitness (ln)” value of the first is lower: -0.563 for the first, -0.11 for the second.

Going from G1A G6U C27U C66U A70U C71U to U2C C27U C46U A70G, the “yeast fitness (ln)” value rises from -0.461 to -0.0268.

First: G1A G6U C27U C66U C71U
Second: A43C C46U C66A C71U
The “yeast fitness (ln)” value of the first is lower: -0.389 for the first, -0.0684 for the second.

Going from G1A G6U C27U A43C C46U A69G A70U C71U to G1A U2C G6U C27U A69G A70G C71U, the “yeast fitness (ln)” value rises from -0.475 to -0.22.

Compared with U2G G6U A43C C46U C66A A70G, U2G C46U A70G is higher in “yeast fitness (ln)” value: -0.251 for the first, -0.0123 for the second.

Going from U2G G6A A43C C46U C66A A69G C71U to A43C C66A A69G A70G, the “yeast fitness (ln)” value rises from -0.341 to -0.154.

First: G6A C27U C66U C71U
Second: G1A G6U C27U A43C C66A A70U
The “yeast fitness (ln)” value of the first is higher: -0.171 for the first, -0.264 for the second.

Compared with U2C C27U A43C C46U C66A, G1A U2C C46U C66U A70U is lower in “yeast fitness (ln)” value: -0.0384 for the first, -0.0818 for the second.

First: U2C G6A C27U C46U C66U A69G A70G C71U
Second: G1A U2G A43C A69G A70U
The “yeast fitness (ln)” value of the first is higher: -0.0479 for the first, -0.159 for the second.

Going from U2G C27U A43C C66U A69G A70U C71U to G1A G6A C27U A43C C46U A70U, the “yeast fitness (ln)” value rises from -0.42 to -0.201.

First: G1A C27U C46U C66A A69G C71U
Second: G1A U2G G6U C27U A43C C46U C66A C71U
The “yeast fitness (ln)” value of the first is higher: -0.168 for the first, -0.41 for the second.

Going from G1A U2G G6A C27U A43C C46U C66A A70U to C27U A69G A70G, the “yeast fitness (ln)” value rises from -0.219 to -0.0809.

Compared with U2G C27U A43C C46U C66U, U2G G6A C46U C66U C71U is higher in “yeast fitness (ln)” value: -0.146 for the first, -0.082 for the second.

Going from U2G G6U C27U A43C C46U C66A A69G A70G C71U to U2C G6U C66U C71U, the “yeast fitness (ln)” value rises from -0.279 to -0.139.

First: G6A A43C C66A A69G A70G C71U
Second: U2C G6A C27U A43C C66U A69G C71U
The “yeast fitness (ln)” value of the first is higher: -0.261 for the first, -0.35 for the second.

Compared with U2G G6U C27U C46U C66U A69G, G6U C27U A69G A70G is lower in “yeast fitness (ln)” value: -0.258 for the first, -0.33 for the second.

Going from G1A U2G C66A A69G A70G C71U to G6U A43C C46U C66U A70G C71U, the “yeast fitness (ln)” value falls from -0.235 to -0.295.

U2G G6A C27U A43C C46U C66U and U2C G6U A70U C71U are the same in “yeast fitness (ln)” value: -0.102 for the first, -0.102 for the second.

Going from G1A G6A C27U A43C A69G C71U to U2G C27U A70G, the “yeast fitness (ln)” value rises from -0.598 to -0.136.

Compared with G1A C27U A69G A70U, G1A G6A A43C C66U A69G C71U is lower in “yeast fitness (ln)” value: -0.216 for the first, -0.811 for the second.

Going from C27U A43C C66U to G6U A43C A70G C71U, the “yeast fitness (ln)” value falls from -0.216 to -0.249.

First: G1A U2G C27U A43C C46U C66A A69G C71U
Second: G1A U2G C27U A43C C66U C71U
The “yeast fitness (ln)” value of the first is higher: -0.315 for the first, -0.452 for the second.

Compared with C27U A43C C46U C66A A70G C71U, G1A U2G G6A C27U C66U A70G C71U is lower in “yeast fitness (ln)” value: -0.101 for the first, -0.309 for the second.

Compared with U2C G6U C27U C46U A69G A70U C71U, G6A C46U C66A A69G A70G C71U is higher in “yeast fitness (ln)” value: -0.334 for the first, -0.185 for the second.

Going from G6U C27U C46U to G1A U2G G6U C27U A43C C46U A70U C71U, the “yeast fitness (ln)” value falls from -0.174 to -0.339.

Going from U2C A43C C46U A70G C71U to G1A U2C G6U C27U A43C C66U A69G A70U C71U, the “yeast fitness (ln)” value falls from 0.00238 to -0.42.

Going from U2C G6U C27U A43C C66U A70U C71U to U2G G6A C27U A43C C46U C66U A69G, the “yeast fitness (ln)” value falls from -0.363 to -0.415.

Compared with U2G G6A C27U A43C C46U C66A, G1A G6U C27U A43C C46U C66A A70U is lower in “yeast fitness (ln)” value: -0.189 for the first, -0.359 for the second.

Going from G1A C27U C66U to C27U C66U A69G A70U C71U, the “yeast fitness (ln)” value falls from -0.206 to -0.369.

Going from C27U C46U A69G C71U to G1A G6A A43C C66U C71U, the “yeast fitness (ln)” value falls from -0.0597 to -0.144.

For G6A C66U, the “yeast fitness (ln)” value was -0.0046.
